Results gathered from unrelated publications.
Protocols differ between the studies behind these lines.
LRRK2: Leucine-rich repeat serine/threonine-protein kinase 2 (LRRK2, Homo sapiens, UniProt Q5S007)
LRRK2 G2019S: Leucine-rich repeat serine/threonine-protein kinase 2 (LRRK2, Homo sapiens, UniProt Q5S007, G2019S)

CNS(=O)(=O)c1ccc(Nc2ncc(C(F)(F)F)c(N3CCC[C@](C)(O)C3)n2)c(C)c1
remaining binding (LRRK2; binding, competition with immobilised ligand; 1 µM): 12%

CC#CC(=O)N1CCC[C@H]1c1nc(-c2ccc(C(=O)Nc3ccccn3)cc2)c2c(N)nccn12
inhibition (LRRK2 G2019S; enzyme activity, inhibitor; 1 µM): 0%

CCCCC(=O)Nc1ccc(-c2ccc3ncn(CCC)c(=O)c3c2)cn1
remaining binding (LRRK2 G2019S; binding, competition with immobilised ligand; 0.5 µM): 100%

C#Cc1cc(-c2cc(Nc3nc(N[C@@H](C)c4ccc(F)cn4)ncc3Cl)n[nH]2)ccc1C=O
inhibition (LRRK2 G2019S; enzyme activity, inhibitor; 0.2 µM): 23%

C[C@H]1CC[C@H](n2c3cnccc3c3cnc(Nc4ccc5c(n4)CCN(C(=O)CO)C5)nc32)CC1
remaining signal (LRRK2; cell-free assay; 1 µM): 28%

C1=C/COCc2cc(ccc2OCCN2CCCC2)Nc2nccc(n2)-c2cccc(c2)COC/1
remaining binding (LRRK2 G2019S; binding; 0.1 µM): 100%

Cc1ccc(NC(=O)c2ccnc(C(F)(F)F)c2)cc1-c1cc(OCCO)nc(N2CCOCC2)c1
remaining binding (LRRK2; binding; 1 µM): 100%

C[C@]1(O)CCCN(c2nc(Nc3ccc(S(=O)(=O)N[C@H]4CC[C@H](CN5CCN(c6ccc(C7CCC(=O)NC7=O)cc6F)CC5)CC4)cc3F)ncc2C(F)(F)F)C1 (stereo partly drawn)
remaining binding (LRRK2 G2019S; binding, competition with immobilised ligand; 1 µM): 39%

CN1CCN(C(=O)c2ccc(NC(=O)Nc3ccc(N(C)c4ccnc(Nc5ccc(CS(C)(=O)=O)cc5)n4)cc3)cc2)CC1
remaining binding (LRRK2 G2019S; binding; 1 µM): 71%

Cc1cc(O)c(-c2ccc([C@@H](C)CN(C)C)cc2)c2c1[nH]c(=O)c1sccc12
inhibition (LRRK2; enzyme activity, inhibitor; 0.1 µM): -15.8%

COc1ccc2[nH]c3c4[nH]c5ccc(OC)cc5c4c4c(c3c2c1)C(=O)NC4=O
remaining binding (LRRK2 G2019S; binding; 1 µM): 2.6%

Cc1cc(S(=O)(=O)N[C@H]2CC[C@H](CN3CCN(c4ccc(C5CCC(=O)NC5=O)cc4F)CC3)CC2)ccc1Nc1ncc(C(F)(F)F)c(N2CCC[C@](C)(O)C2)n1 (stereo partly drawn)
remaining binding (LRRK2 G2019S; binding, competition with immobilised ligand; 1 µM): 4%
